Source: PubChem BioAssay
b-catenin transl = modulators of beta-catenin nuclear translocation; HeLa beta-catenin nuclear translocation, immunofluorescence imaging; nuclear translocation activity, % at 5 µM; 0.3% of 190,000 active; AID 1665;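 active means nuclear translocation activity above 50% at 5 µM, with a well cell count of 50 or more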;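 further: per-cell ratio of nuclear to cytoplasmic median beta-catenin stain intensity; plate controls were DMSO negative control for no effect and GSK-3 inhibitor IX positive control for full effect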
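Assay system: human HeLa cells, native beta-catenin; doses: 5 µM primary, 0.02–20 µM confirmation; incubation: compound treatment 24 h, 37°C, 5% CO2; technique: fluorescence imaging of beta-catenin antibody stain plus DAPI; measure: % activation, nuclear-to-cytoplasmic median beta-catenin signal ratio per cell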
Dynein cargo inh = dynein cargo transport inhibition. 3617.4 mouse cells, GR-EGFP nuclear translocation imaging; test concentration mostly 20 µM; stimulated with dexamethasone, 1 µM; hits give low values. z-score, hits read low. 0.47% of 220,000 active;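 active means plate z-score of nuclear minus cytoplasmic receptor signal below a set negative limit, without overly bright fluorescence or cell loss, cut at about -3.5 in these data, passing the limit was not always enough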;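 further: z-score of nuclear minus cytoplasmic ring GR-EGFP intensity difference per well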
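Buffer or medium: Induction medium lacking tetracycline, stripped serum | Also added: Dexamethasone agonist, 1.0 µM final, for 30 min | Timing: 48 h induction, 1 h compound, 30 min dex at 37 °C | Detection: Formaldehyde fixation, Hoechst nuclear stain, 10x automated fluorescence imaging | Measure: Nuclear versus cytoplasmic GR-EGFP signal, averaged per well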
CHOP inhibitor = blocks CHOP induction under ER stress | CHO-K1 CHOP-promoter luciferase, tunicamycin-induced, 15-18 h | inhibition, % at 10 µM | 3.8% of 220,000 active;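 active means compounds that reduced the stress-induced luciferase reporter signal by more than about 70% of percent inhibition, limit read from the data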;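 further: 0% = tunicamycin plus vehicle and 100% = wells without tunicamycin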
Autophagy HCS = autophagy modulation, high-content screen | MEF GFP-LC3 puncta imaging; test concentration mostly 10 µM | calls only at 10 µM (by protocol) | 0.98% of 190,000 active | AID 463193;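 active means percentage of spot-positive cells more than 3 SD above its plate mean, without a fluorescence outlier flag or 80% toxicity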;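 further: spot-positive cell cutoff set from DMSO-treated cells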
MT stabilize HCS = microtubule stabilization, imaging screen | 0.83% of 200,000 active | % tubulin-high responders, % at 10 µM | HeLa tubulin immunostaining HCS, 24 h; share of cells brighter than vehicle mean+2SD | AID 2205;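 active means plate Z-score above 3 for both tubulin-high and condensed-nucleus cell shares, with cell loss under 80%, at 10 µM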;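 further: anti alpha tubulin signal scored within the nucleus-defined area of each cell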
Lmaj promast = reduces viability of Leishmania major promastigotes; resazurin fluorescence viability; inhibition, % at 10 µM; 9% of 200,000 active; AID 1063; in the data active means inhibition above about 50%;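 further: promastigotes grown with compound for 44 hours at 28 °C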
Numbers without * were called inactive; i = inactive; . = no result given; + = active, no number. Compounds with a hit are over-represented: about 12% of the library has one in this group of screens.

SMILES | b-catenin transl | Dynein cargo inh | CHOP inhibitor | Autophagy HCS | MT stabilize HCS | Lmaj promast
c1ccc(Cc2ccc(OCCCNC3CCCC3)cc2)cc1 | 0.2 | -1.01 | 34.9 | i | 7.4 | 100.2*
CC1CCCN(CC(O)COC(c2ccccc2)c2ccccc2)C1 (stereo not given) | -2.4 | -0.0941 | 8.3 | i | 5.0 | 99.3*
O=C(OCC(=O)N1N=C(c2ccc(Cl)cc2)CC1c1ccco1)c1ccco1 (stereo not given) | -3.9 | -0.622 | 46.6 | i | 0.3 | -2.0
Cc1ccc(C(=O)COC(=O)c2cn(-c3ccccc3)nc2-c2ccccc2)cc1[N+](=O)[O-] | -0.7 | 0.682 | 75.6* | i | 2.5 | 24.4
CS(=O)(=O)N(CC(=O)Nc1ccccc1C(=O)NCc1ccccc1)c1ccc2c(c1)OCCO2 | 4.6 | 0.752 | 14.6 | i | 1.4 | 15.2
CN1CCN(CCOC2Cc3ccccc3Sc3ccc(Cl)cc32)CC1 (stereo not given) | -2.1 | 0.192 | -2.0 | i | 3.4 | 66.0*
O=c1oc2ccccc2c(O)c1Cc1cc(Cl)c2cccnc2c1O | -2.3 | 0.539 | -0.3 | . | . | .
COc1ccccc1C(=O)C1CCCN(Cc2cn[nH]c2C2CCCCC2)C1 (stereo not given) | 0.8 | -0.394 | 17.6 | i | 4.5 | 13.4
COc1ccc(/C=N/NC(=O)CCn2nc(C)cc2C)cc1O | 0.8 | -0.563 | -1.6 | . | . | .
CC1=CC=CC2=NC(=O)CC(C)(C(=O)O)N12 (stereo not given) | -1.0 | 0.995 | -6.3 | i | 2.4 | -1.1
COc1cc(C(=O)N/N=C(\c2ccccc2)c2ccccn2)cc(OC)c1OC | 1.6 | 0.811 | 52.6 | i | 2.6 | 99.5*
CC1N(C)c2cc(NC(=O)c3ccco3)c(P(=O)(Nc3ccc([N+](=O)[O-])cc3)N3CCOCC3)cc2C1(C)C (stereo not given) | 3.2 | -1.4 | 25.2 | i | 4.0 | 55.5*
Cc1nn2c(CN(C(=O)COc3ccccc3)c3ccccc3)nnc2c2ccccc12 | -4.0 | -0.256 | 14.0 | i | 1.1 | 80.6*
CCc1nc(Sc2nnnn2-c2ccccc2)c2c3c(sc2n1)CCCC3 | -1.6 | -0.151 | 9.4 | i | 4.6 | 97.9*
O=C1c2ccccc2NC(c2ccc(Cl)cc2Cl)N1Cc1ccccc1 (stereo not given) | . | 2.56 | 87.4* | i | 3.1 | 82.1*
COc1cc2c(cc1NC(=O)C(C)OC(=O)c1ccc(S(=O)(=O)Nc3ccccc3Cl)cc1)oc1ccccc12 (stereo not given) | -1.8 | 0.248 | 9.5 | i | 5.4 | 13.6
COc1cccc(CN2CCN(Cc3ccc4c(c3)OCCO4)CC2CCO)c1 (stereo not given) | -1.5 | 0.898 | 6.9 | i | 0.6 | 69.7*
Cc1c(C=O)c2ccccn2c1C(=O)c1cccc([N+](=O)[O-])c1 | 2.0 | -0.515 | 29.6 | i | 4.0 | 4.5
COc1ccccc1NC(=O)Cn1cncc1-c1ccc([N+](=O)[O-])cc1 | -1.7 | 0.439 | -14.1 | i | 2.8 | -5.2
C=CCOc1nc2c(c(=O)n(C)c(=O)n2C)n1Cc1c(Cl)cccc1Cl | -1.4 | 1.59 | 85.6* | i | 4.1 | 64.3*
Cc1cc(C(=O)CSc2ncccn2)c(C)n1-c1cccc(F)c1 | -1.8 | -0.375 | 4.2 | i | 3.1 | -1.8
COC(=O)c1ccc2c(=O)n(Cc3ccco3)c(SCC(=O)Nc3ccccc3Cl)nc2c1 | 5.6 | 0.197 | -6.2 | i | 4.2 | 3.2
COc1ccc(C(=O)NC2=Nc3ccccc3N=C(C)C2c2ccccc2)cc1 (stereo not given) | 1.1 | -0.817 | 1.9 | . | . | .
C=C1CCN([C@H](C(=O)NCc2ccc(OC)cc2)C(C)C)S(=O)(=O)c2ccccc21 | 1.7 | -0.212 | 3.6 | . | . | .
COc1cc(OC)cc(-c2nnc(Sc3ccc(C=O)cc3[N+](=O)[O-])o2)c1 | -1.1 | 0.117 | 14.2 | i | 1.3 | 51.9*
SMILES | b-catenin transl | Dynein cargo inh | CHOP inhibitor | Autophagy HCS | MT stabilize HCS | Lmaj promast
CN(C)C(CNC(=O)/C=C/c1cccc(Cl)c1)c1ccccc1 (stereo not given) | -0.9 | -0.26 | 1.4 | i | 5.2 | 75.4*
C=CCn1c(SCCCc2ccccc2)nc2c1c(=O)[nH]c(=O)n2C | 2.2 | -0.872 | 77.0* | i | 4.1 | 1.8
COc1cccc(NC(=O)CSC2=C(C#N)C(c3ccco3)C3=C(CCCC3=O)N2)c1 (stereo not given) | -2.1 | 0.971 | 22.0 | + | 15.0 | 3.7
O=C(Nc1ccc2nc3n(c(=O)c2c1)CCCC3)c1ccccc1[N+](=O)[O-] | . | -0.66 | 20.3 | i | 2.6 | 56.2*
CC(=O)c1cccc(NC(=O)COc2cc3oc(=O)c(CC(C)O)c(C)c3cc2Cl)c1 (stereo not given) | 0.9 | 0.353 | 19.9 | i | 3.4 | -6.1
Cc1ccccc1C(=O)Nc1sc(C)c(C)c1C(=O)c1ccccc1 | -1.3 | 0.239 | 58.3 | i | 3.1 | 5.3
CCOc1ccc(NC(=O)C2CC(C)=C(C)CC2C(=O)O)cc1 (stereo not given) | -1.8 | 0.803 | 40.2 | i | 1.6 | 80.5*
O=P(c1ccccc1)(c1ccccc1)C(c1ccco1)N1CCOCC1 (stereo not given) | 1.6 | -0.589 | -25.0 | i | 4.7 | 8.1
O=C(NC(Nc1ncc(S(=O)(=O)c2ccc([N+](=O)[O-])cc2)s1)(C(F)(F)F)C(F)(F)F)c1ccc(Cl)cc1 | 7.6 | 1.36 | 88.1* | i | 2.7 | 10.0
CN(C)CCCCOc1ccc(Br)cc1Cl | 0.2 | 1.68 | -2.8 | i | 3.5 | 95.7*
COc1cc(OC)cc(-c2n[nH]c(=S)n2-c2ccc3c(c2)OCCO3)c1 | -0.4 | 3.03 | -18.6 | i | 3.0 | 70.6*
O=C(c1ccc2c(c1)OCCO2)C1CCN(C(=O)c2ccc(F)c(F)c2)CC1 | -2.5 | -1.25 | 62.5 | i | 5.0 | 57.0*
COc1cc(C(=O)O/N=C(\N)c2cccc([N+](=O)[O-])c2)cc(OC)c1OC | 0.3 | -0.365 | 3.5 | . | . | .
Oc1ccc(/C=N/n2c(-c3ccco3)csc2=Nc2cccnc2)c(O)c1 | -5.4 | -0.36 | 40.2 | i | 2.3 | 99.2*
O=C(Cn1cc2c(n1)CCCC2)N1CCCc2ccccc21 | -0.7 | -0.29 | 35.6 | i | 3.3 | -8.2
Cc1cc(N2CCCC2)nc2ccc(NC(=S)NCCCN3CCC(C)CC3)cc12 | 0.6 | -0.461 | 3.6 | i | 2.6 | 100.2*
CC1Cc2ccccc2N1C1=NS(=O)(=O)c2ccccc21 (stereo not given) | 1.6 | -0.462 | 0.9 | i | 1.7 | 0.2
O=S(=O)(CCSc1nc2ccccc2o1)Cc1ccccc1 | . | 1.2 | 22.4 | i | 3.5 | 2.5
